In brackets after ≈: the same amount, converted by molar mass.
Tests used:
Trichomonas vaginalis [1] = experiment: Antitrichomonal activity against metronidazole-resistant Trichomonas vaginalis ATCC 50143 by trypan blue staining-based cell counting; type: functional
Outline: (§1)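 Log-phase trophozoites (grown 1 day in TYM medium with 10% heat-inactivated FBS, pH 6.8, under partial anaerobiosis at 37°C) seeded at 5 X 10³/well. Compounds dissolved in DMSO and serially diluted in TYM from 100 to 0.78 μg/ml; vehicle wells had 0.05% DMSO. Plates incubated anaerobically at 37°C, with viability followed by trypan blue counting. MIC taken at 24 h as the lowest concentration leaving all trophozoites nonviable.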

Trichomonas vaginalis [2] = experiment: Ratio of MIC for metronidazole-resistant Trichomonas vaginalis ATCC 50143 to metronidazole-susceptible Trichomonas vaginalis clinical isolate; type: functional
Outline: (§2)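 Both T. vaginalis strains were grown in TYM medium (pH 6.8) with 10% heat-inactivated FBS, 2% vitamin mixture, penicillin and streptomycin, under partial anaerobiosis at 37°C. Log-phase trophozoites (5 X 10³/well) taken 1 day after subculture were exposed to twofold dilutions from 100 down to 0.78 μg/ml (from DMSO stocks), with 0.05% DMSO vehicle controls, anaerobically at 37°C. Viability was scored daily by trypan blue counting. MIC was the lowest concentration leaving all trophozoites nonviable at 24 h.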

Trichomonas vaginalis [3] = experiment: Antitrichomonal activity against metronidazole-susceptible Trichomonas vaginalis clinical isolate by trypan blue staining-based cell counting; type: functional; outline: as §1
Trichomonas vaginalis [4] = experiment: Ratio of metronidazole MIC to compound MIC for metronidazole-resistant Trichomonas vaginalis ATCC 50143 by trypan blue staining-based cell counting; type: functional; outline: as §2
HeLa = experiment: Cytotoxicity against human HeLa cells after 24 hrs by MTT assay; type: cell-based
Outline: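 HeLa cells were kept in DMEM with 10% FBS at 37°C under 5% CO₂, then seeded at 5 X 10⁴/well and grown 24 h. Medium was replaced with compound dilutions starting at 1.0 mg/ml, with 0.05% DMSO in control wells, and cells were exposed for 24 h. MTT was then added, formazan was dissolved in DMSO, and OD was read at 540 nm.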

**Q.** Which results are given for `Cc1ncc([N+](=O)[O-])n1CCOc1ccc(C(=O)/C=C/c2ccccc2)cc1`?
**A.** MIC (Trichomonas vaginalis [1]): 50 µg/mL (≈ 132 µM); Ratio (Trichomonas vaginalis [2]): 4; MIC (Trichomonas vaginalis [3]): 1.56 µg/mL (≈ 4.13 µM)

**Q.** For `Cc1ncc([N+](=O)[O-])n1CCOc1ccc(C(=O)/C=C/c2cccc(F)c2)cc1`, which MIC (Trichomonas vaginalis [1]) is on record?
**A.** 100 µg/mL (≈ 253 µM)

**Q.** What about the MIC (Trichomonas vaginalis [3]) of the same compound?
**A.** 25 µg/mL (≈ 63.2 µM)

**Q.** Which results are given for `Cc1ncc([N+](=O)[O-])n1CCOc1ccc(C(=O)/C=C/c2ccc(F)cc2)cc1`?
**A.** MIC (Trichomonas vaginalis [1]): 6.25 µg/mL (≈ 15.8 µM); Ratio (Trichomonas vaginalis [2]): 2; MIC (Trichomonas vaginalis [3]): 1.56 µg/mL (≈ 3.95 µM)

**Q.** Which results are given for `Cc1ncc([N+](=O)[O-])n1CCOc1ccc(C(=O)/C=C/c2ccc(F)c(F)c2)cc1`?
**A.** MIC (Trichomonas vaginalis [1]): 6.25 µg/mL (≈ 15.1 µM); Ratio (Trichomonas vaginalis [2]): 2; MIC (Trichomonas vaginalis [3]): 1.56 µg/mL (≈ 3.77 µM)

**Q.** For `Cc1ncc([N+](=O)[O-])n1CCOc1ccc(C(=O)/C=C/c2cc(F)cc(F)c2)cc1`, which MIC (Trichomonas vaginalis [1]) is on record?
**A.** 3.12 µg/mL (≈ 7.56 µM)

**Q.** What about the Ratio (Trichomonas vaginalis [2]) of the same compound?
**A.** 2

**Q.** What about the Ratio (Trichomonas vaginalis [4]) of the same compound?
**A.** 4

**Q.** What about the MIC (Trichomonas vaginalis [3]) of the same compound?
**A.** 1.56 µg/mL (≈ 3.77 µM)

**Q.** What about the IC50 (HeLa) of the same compound?
**A.** > 1000 µg/mL

**Q.** Which results are given for `Cc1ncc([N+](=O)[O-])n1CCOc1ccc(C(=O)/C=C/c2cc(F)ccc2F)cc1`?
**A.** MIC (Trichomonas vaginalis [1]): 6.25 µg/mL (≈ 15.1 µM); Ratio (Trichomonas vaginalis [2]): 2; MIC (Trichomonas vaginalis [3]): 1.56 µg/mL (≈ 3.77 µM)

**Q.** Which results are given for `Cc1ncc([N+](=O)[O-])n1CCOc1ccc(C(=O)/C=C/c2ccccc2Cl)cc1`?
**A.** MIC (Trichomonas vaginalis [1]): 12.5 µg/mL (≈ 30.4 µM); MIC (Trichomonas vaginalis [3]): 3.12 µg/mL (≈ 7.59 µM)

**Q.** For `Cc1ncc([N+](=O)[O-])n1CCOc1ccc(C(=O)/C=C/c2cccc(Cl)c2)cc1`, which MIC (Trichomonas vaginalis [1]) is on record?
**A.** 3.12 µg/mL (≈ 7.59 µM)

**Q.** What about the Ratio (Trichomonas vaginalis [2]) of the same compound?
**A.** 2

**Q.** What about the Ratio (Trichomonas vaginalis [4]) of the same compound?
**A.** 4

**Q.** And the MIC (Trichomonas vaginalis [3])?
**A.** 1.56 µg/mL (≈ 3.79 µM)

**Q.** What about the IC50 (HeLa) of the same compound?
**A.** > 1000 µg/mL

**Q.** How did the MIC (Trichomonas vaginalis [1]) turn out when `Cc1ncc([N+](=O)[O-])n1CCOc1ccc(C(=O)/C=C/c2ccc(Cl)cc2)cc1` was run?
**A.** 6.25 µg/mL (≈ 15.2 µM)

**Q.** And the MIC (Trichomonas vaginalis [3])?
**A.** 6.25 µg/mL (≈ 15.2 µM)

**Q.** `Cc1ncc([N+](=O)[O-])n1CCOc1ccc(C(=O)/C=C/c2ccc(Cl)cc2Cl)cc1` was tested. Which MIC (Trichomonas vaginalis [1]) did it give?
**A.** 12.5 µg/mL (≈ 28 µM)

**Q.** What about the MIC (Trichomonas vaginalis [3]) of the same compound?
**A.** 6.25 µg/mL (≈ 14 µM)

**Q.** Which MIC (Trichomonas vaginalis [1]) does the source give for `Cc1ncc([N+](=O)[O-])n1CCOc1ccc(C(=O)/C=C/c2c(Cl)cccc2Cl)cc1` here?
**A.** 25 µg/mL (≈ 56 µM)

**Q.** What about the MIC (Trichomonas vaginalis [3]) of the same compound?
**A.** 6.25 µg/mL (≈ 14 µM)

**Q.** For `Cc1ncc([N+](=O)[O-])n1CCOc1ccc(C(=O)/C=C/c2ccccc2Br)cc1`, which MIC (Trichomonas vaginalis [1]) is on record?
**A.** 6.25 µg/mL (≈ 13.7 µM)

**Q.** What about the MIC (Trichomonas vaginalis [3]) of the same compound?
**A.** 3.12 µg/mL (≈ 6.85 µM)

**Q.** How did the MIC (Trichomonas vaginalis [1]) turn out when `Cc1ncc([N+](=O)[O-])n1CCOc1ccc(C(=O)/C=C/c2cccc(Br)c2)cc1` was run?
**A.** 3.12 µg/mL (≈ 6.85 µM)

**Q.** What about the Ratio (Trichomonas vaginalis [4]) of the same compound?
**A.** 4

**Q.** And the MIC (Trichomonas vaginalis [3])?
**A.** 3.12 µg/mL (≈ 6.85 µM)

**Q.** What does the source list for `Cc1ncc([N+](=O)[O-])n1CCOc1ccc(C(=O)/C=C/c2ccc(Br)cc2)cc1`?
**A.** MIC (Trichomonas vaginalis [1]): 6.25 µg/mL (≈ 13.7 µM); MIC (Trichomonas vaginalis [3]): 6.25 µg/mL (≈ 13.7 µM)

**Q.** Which MIC (Trichomonas vaginalis [1]) does the source give for `Cc1ncc([N+](=O)[O-])n1CCOc1ccc(C(=O)/C=C/c2ccccc2C(F)(F)F)cc1` here?
**A.** 25 µg/mL (≈ 56.1 µM)

**Q.** And the MIC (Trichomonas vaginalis [3])?
**A.** 6.25 µg/mL (≈ 14 µM)

**Q.** For `Cc1ncc([N+](=O)[O-])n1CCOc1ccc(C(=O)/C=C/c2ccc(C(F)(F)F)cc2)cc1`, which MIC (Trichomonas vaginalis [1]) is on record?
**A.** 25 µg/mL (≈ 56.1 µM)

**Q.** And the MIC (Trichomonas vaginalis [3])?
**A.** 3.12 µg/mL (≈ 7.02 µM)

**Q.** Which MIC (Trichomonas vaginalis [1]) does the source give for `Cc1ncc([N+](=O)[O-])n1CCOc1ccc(C(=O)/C=C/c2ccc([N+](=O)[O-])cc2)cc1` here?
**A.** 6.25 µg/mL (≈ 14.8 µM)

**Q.** What about the Ratio (Trichomonas vaginalis [2]) of the same compound?
**A.** 2

**Q.** And the Ratio (Trichomonas vaginalis [4])?
**A.** 2

**Q.** What about the MIC (Trichomonas vaginalis [3]) of the same compound?
**A.** 1.56 µg/mL (≈ 3.69 µM)

**Q.** How did the MIC (Trichomonas vaginalis [1]) turn out when `COc1ccc(/C=C/C(=O)c2ccc(OCCn3c([N+](=O)[O-])cnc3C)cc2)cc1` was run?
**A.** 25 µg/mL (≈ 61.4 µM)

**Q.** What about the MIC (Trichomonas vaginalis [3]) of the same compound?
**A.** 3.12 µg/mL (≈ 7.67 µM)

**Q.** Which MIC (Trichomonas vaginalis [1]) does the source give for `COc1ccc(/C=C/C(=O)c2ccc(OCCn3c([N+](=O)[O-])cnc3C)cc2)cc1OC` here?
**A.** 12.5 µg/mL (≈ 28.6 µM)

**Q.** What about the Ratio (Trichomonas vaginalis [2]) of the same compound?
**A.** 8

**Q.** And the MIC (Trichomonas vaginalis [3])?
**A.** 1.56 µg/mL (≈ 3.57 µM)

**Q.** Which MIC (Trichomonas vaginalis [1]) does the source give for `COc1ccc(OC)c(/C=C/C(=O)c2ccc(OCCn3c([N+](=O)[O-])cnc3C)cc2)c1` here?
**A.** 12.5 µg/mL (≈ 28.6 µM)

**Q.** And the MIC (Trichomonas vaginalis [3])?
**A.** 12.5 µg/mL (≈ 28.6 µM)

**Q.** `Cc1ccc(/C=C/C(=O)c2ccc(OCCn3c([N+](=O)[O-])cnc3C)cc2)cc1C` was tested. Which MIC (Trichomonas vaginalis [1]) did it give?
**A.** 12.5 µg/mL (≈ 30.8 µM)

**Q.** What about the MIC (Trichomonas vaginalis [3]) of the same compound?
**A.** 6.25 µg/mL (≈ 15.4 µM)

**Q.** Which MIC (Trichomonas vaginalis [1]) does the source give for `Cc1ncc([N+](=O)[O-])n1CCOc1ccc(C(=O)/C=C/c2cccc3ccccc23)cc1` here?
**A.** 25 µg/mL (≈ 58.5 µM)

**Q.** And the MIC (Trichomonas vaginalis [3])?
**A.** 6.25 µg/mL (≈ 14.6 µM)

**Q.** `Cc1ncc([N+](=O)[O-])n1CCO` [METRONIDAZOLE] was tested. Which MIC (Trichomonas vaginalis [1]) did it give?
**A.** 12.5 µg/mL (≈ 73 µM)

**Q.** What about the Ratio (Trichomonas vaginalis [2]) of the same compound?
**A.** 8

**Q.** And the MIC (Trichomonas vaginalis [3])?
**A.** 1.56 µg/mL (≈ 9.11 µM)

**Q.** And the IC50 (HeLa)?
**A.** > 1000 µg/mL

Source: ChEMBL document CHEMBL3232761, “Novel metronidazole-chalcone conjugates with potential to counter drug resistance in Trichomonas vaginalis” (Eur J Med Chem, 2014)
